Laboratory results reported in ChEMBL document CHEMBL3124889, “Synthesis, spectroscopic, and photophysical characterization and photosensitizing activity toward prokaryotic and eukaryotic cells of porphyrin-magainin and -buforin conjugates” (J Med Chem, 2014).
Activity calls are given as the source filed them. No cut-off for these calls is given here. Where a SMILES comes first, the peptide text is derived from it. [ ]: non-standard residue; d: D form. The star is where a group is joined. Benzoyl(4-TriPhPorphyrinyl) = O=C(c1ccc(-c2c3nc(c(-c4ccccc4)c4ccc([nH]4)c(-c4ccccc4)c4nc(c(-c5ccccc5)c5ccc2[nH]5)C=C4)C=C3)cc1)*; X1 = C[n+]1ccc(-c2c3nc(c(-c4cc[n+](C)cc4)c4ccc([nH]4)c(-c4cc[n+](C)cc4)c4nc(c(-c5ccc(C(=O)*)cc5)c5ccc2[nH]5)C=C4)C=C3)cc1; His(π-Me) = Cn1cncc1C[C@H](N)C(=O)O

Experiments:
[1] = Drug uptake in human HFFF2 cells assessed as increase in red fluorescence at 5 uM incubated for 60 to 3 hrs mins followed by irradiated with 13.5 J cm'-2 of blue light by fluorescence microscopic analysis; format: ADME, cell-based; conditions: hfff2, 5 µM
[2] = Photoinactivation of human HFFF2 cells at 3 uM incubated for 60 mins followed by irradiated with 13.5 J cm'-2 of blue light; format: cell-based; conditions: hfff2, 1 h
Outline: (§1)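 HFFF2 fibroblasts were grown in DMEM with 10% FBS at 37 °C and 5% CO2, seeded at 7 × 10^3 cells/well and grown 48 h. Cells were incubated 60 min in the dark with PS in medium with 3% FBS, washed twice with PBS containing Ca2+/Mg2+, and irradiated in PBS with 13.5 J cm−2 of blue light. After 24 h in 10% FBS medium, viability was read by MTS (1.5 h, A492) as % of untreated control.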

[3] = Drug uptake in human HFFF2 cells assessed as increase in red fluorescence at 5 uM incubated for 60 to 3 hrs mins followed by irradiated with 13.5 J cm'-2 of blue light by flow cytometry; format: ADME, cell-based; conditions: hfff2, 5 µM
[4] = Solubility of the compound in water; format: physicochemical; conditions: buffer
[5] = test system: Staphylococcus aureus; assay: Drug uptake in methicillin-resistant Staphylococcus aureus ATCC BAA-44 assessed as increase in red fluorescence at 1.5 uM incubated for 60 mins measured after drug washout by flow cytometry; format: ADME, organism-based; conditions: in vivo, 1 h
Outline: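 Stationary-phase overnight BHI cultures (37 °C) were washed twice and resuspended in PBS (pH 7.3) at ~2 × 10^7 cells/mL. They were then analysed by flow cytometry for cell-associated red porphyrin fluorescence, either unwashed or after three PBS washes (10 000g, 5 min). Cells without PS set the background fluorescence.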

[6] = Drug uptake in human HFFF2 cells assessed as increase in red fluorescence at 5 uM incubated for 60 mins followed by irradiated with 13.5 J cm'-2 of blue light by flow cytometry; format: ADME, cell-based; conditions: hfff2, 1 h
[7] = Drug uptake in human HFFF2 cells assessed as increase in red fluorescence at 5 uM incubated for 60 to 3 hrs mins followed by irradiated with 13.5 J cm'-2 of blue light measured after drug washout by flow cytometry; format: ADME, cell-based; conditions: hfff2, 5 µM
[8] = Drug uptake in human HFFF2 cells in assessed as increase in red fluorescence at 5 uM incubated for 60 to 3 hrs mins by flow cytometry; format: ADME, cell-based; conditions: hfff2, 5 µM
[9] = test system: Escherichia coli; assay: Drug uptake in Escherichia coli ATCC 25922 assessed as increase in red fluorescence at 5 uM incubated for 60 mins by flow cytometry; format: ADME, organism-based; conditions: in vivo, 1 h
Outline: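 Stationary-phase cells grown overnight in BHI at 37 °C, washed twice, resuspended in PBS pH 7.3 at ~2 × 10^7 cells/mL. Exposed to PS in the dark at room temperature for 60 min, then analysed directly or after three PBS washes (centrifugation at 10 000g for 5 min). Read-out is cell-associated porphyrin red fluorescence by flow cytometry; background taken from cells without PS.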

[10] = Photoinactivation of human HFFF2 cells at 5 uM incubated for 60 mins followed by irradiated with 13.5 J cm'-2 of blue light; format: cell-based; conditions: hfff2, 1 h; outline: as §1
[11] = Photoinactivation of human HFFF2 cells incubated for 60 mins followed by irradiated with 13.5 J cm'-2 of blue light; format: cell-based; conditions: HFFF2, light or radiation study, 1 h
[12] = test system: Escherichia coli; assay: Photoinactivation of Escherichia coli ATCC 25922 assessed as log reduction of CFU at 15 uM incubated for 60 mins followed by irradiated with 13.5 J cm'-2 of blue light measured after drug washout; format: functional
Outline: (§2)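 Stationary-phase overnight BHI cultures (37 °C) were washed and resuspended in PBS (pH 7.3) at ~2 × 10^7 cells/mL, then incubated with PS in the dark at rt for 60 min. Suspensions were left unwashed or washed three times with PBS. They were irradiated with blue light (390–460 nm, 15.2 mW cm−2) to 13.5 J cm−2. Serial 10-fold dilutions were plated in duplicate on BHI agar and cfu counted after overnight growth at 37 °C. Experiments were repeated at least three times.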

[13] = test system: Escherichia coli; assay: Photoinactivation of Escherichia coli ATCC 25922 assessed as log reduction of CFU at 5 uM incubated for 60 mins followed by irradiated with 13.5 J cm'-2 of blue light measured after drug washout; format: functional
Outline: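 Overnight BHI cultures (37 °C, stationary phase) washed and resuspended in PBS pH 7.3 at ~2 × 10^7 cells/mL. Incubated with increasing PS concentrations for 60 min in the dark at room temperature. Serial 10-fold dilutions plated in duplicate on BHI agar for CFU; at least three independent experiments.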

[14] = test system: Staphylococcus aureus; assay: Photoinactivation of methicillin-resistant Staphylococcus aureus ATCC BAA-44 at 0.5 to 1 uM incubated for 60 mins followed by irradiated with 13.5 J cm'-2 of blue light; format: functional, organism-based; outline: as §2

SMILES	Drug uptake [1]	Activity [2]	Drug uptake [3]	solubility [4]	Drug uptake [5]	Drug uptake [6]	Drug uptake [7]	Drug uptake [8]	Drug uptake [9]	Activity [10]	IC50 [11] [nM]	CFU/ml [12] [log reduction]	Activity [13]	Activity [14]
O=C(O)c1ccc(-c2c3nc(c(-c4ccccc4)c4ccc([nH]4)c(-c4ccccc4)c4nc(c(-c5ccccc5)c5ccc2[nH]5)C=C4)C=C3)cc1	Not Active	Toxic	Active	Insoluble	Not Active	Active	Active	Active	Not Active	Toxic	1270	–	–	–
CC[C@H](C)[C@H](NC(=O)[C@H](Cc1ccc(O)cc1)NC(=O)[C@@H](NC(=O)[C@@H]1CCCN1C(=O)[C@H](CCCNC(=N)N)NC(=O)[C@H](CC(N)=O)NC(=O)[C@H](CC(N)=O)NC(=O)CNC(=O)c1ccc(-c2c3nc(c(-c4cc[n+](C)cc4)c4ccc([nH]4)c(-c4cc[n+](C)cc4)c4nc(c(-c5cc[n+](C)cc5)c5ccc2[nH]5)C=C4)C=C3)cc1)C(C)C)C(=O)N1CCC[C@H]1C(=O)N[C@@H](CCC(N)=O)C(=O)N1CCC[C@H]1C(=O)N[C@@H](CCCNC(=N)N)C(=O)N1CCC[C@H]1C(=O)N1CCC[C@H]1C(=O)N[C@@H](Cc1cncn1C)C(=O)N1CCC[C@H]1C(=O)N[C@@H](CCCNC(=N)N)C(=O)N[C@@H](CC(C)C)C(=O)O (X1-GNNRPVYIPQPRPP[His(π-Me)]PRL-OH)	Not Active	–	Active	–	–	–	Active	Active	–	–	9	–	–	–
C[n+]1ccc(-c2c3nc(c(-c4cc[n+](C)cc4)c4ccc([nH]4)c(-c4ccc(C(=O)O)cc4)c4ccc([nH]4)c(-c4cc[n+](C)cc4)c4nc2C=C4)C=C3)cc1	Not Active	Toxic	Active	–	Not Active	Active	Active	Active	Not Active	Toxic	230	1	Active	Active
CC[C@H](C)[C@H](NC(=O)[C@H](Cc1ccc(O)cc1)NC(=O)[C@@H](NC(=O)[C@@H]1CCCN1C(=O)[C@H](CCCNC(=N)N)NC(=O)[C@H](CC(N)=O)NC(=O)[C@H](CC(N)=O)NC(=O)CNC(=O)c1ccc(-c2c3nc(c(-c4ccccc4)c4ccc([nH]4)c(-c4ccccc4)c4nc(c(-c5ccccc5)c5ccc2[nH]5)C=C4)C=C3)cc1)C(C)C)C(=O)N1CCC[C@H]1C(=O)N[C@@H](CCC(N)=O)C(=O)N1CCC[C@H]1C(=O)N[C@@H](CCCNC(=N)N)C(=O)N1CCC[C@H]1C(=O)N1CCC[C@H]1C(=O)N[C@@H](Cc1cnc[nH]1)C(=O)N1CCC[C@H]1C(=O)N[C@@H](CCCNC(=N)N)C(=O)N[C@@H](CC(C)C)C(=O)O ({Benzoyl(4-TriPhPorphyrinyl)}-GNNRPVYIPQPRPPHPRL-OH)	Active	–	Active	–	–	–	Active	Active	–	–	21	–	–	–
